Results reported in ChEMBL document CHEMBL1781959, “Synthesis and in vitro antitumor activity of substituted quinazoline and quinoxaline derivatives: search for anticancer agent” (Eur J Med Chem, 2011).

Key:
Format in all cases: functional
M14 = assay: Anticancer activity against human M14 cells assessed as cell growth promotion at 10^-5 M after 48 hrs by SRB assay relative to control
MOLT-4 = assay: Anticancer activity against human MOLT4 cells assessed as cell growth promotion at 10^-5 M after 48 hrs by SRB assay relative to control
SN12C = assay: Anticancer activity against human SN12C cells assessed as cell growth promotion at 10^-5 M after 48 hrs by SRB assay relative to control
HCT-116 = assay: Anticancer activity against human HCT116 cells assessed as cell growth promotion at 10^-5 M after 48 hrs by SRB assay relative to control
MDA-MB-435 = assay: Anticancer activity against human MDA-MB-435 cells assessed as cell growth promotion at 10^-5 M after 48 hrs by SRB assay relative to control
SK-MEL-28 = assay: Anticancer activity against human SK-MEL-28 cells assessed as cell growth promotion at 10^-5 M after 48 hrs by SRB assay relative to control
RXF 393 = assay: Anticancer activity against human RXF393 cells assessed as cell growth promotion at 10^-5 M after 48 hrs by SRB assay relative to control
T47D = assay: Anticancer activity against human T47D cells assessed as cell growth promotion at 10^-5 M after 48 hrs by SRB assay relative to control
UO-31 = assay: Anticancer activity against human UO31 cells assessed as cell growth promotion at 10^-5 M after 48 hrs by SRB assay relative to control
UACC-257 = assay: Anticancer activity against human UACC257 cells assessed as cell growth promotion at 10^-5 M after 48 hrs by SRB assay relative to control
K562 = assay: Anticancer activity against human K562 cells assessed as cell growth promotion at 10^-5 M after 48 hrs by SRB assay relative to control
NCI-H23 = assay: Anticancer activity against human NCI-H23 cells assessed as cell growth promotion at 10^-5 M after 48 hrs by SRB assay relative to control
HL-60(TB) = assay: Anticancer activity against human HL-60(TB) cells assessed as cell growth promotion at 10^-5 M after 48 hrs by SRB assay relative to control
How it was run: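 NCI-60 single-dose screen: compound at 10^-5 M, 48 h at 37 °C, 5% CO2; cells grown in RPMI 1640 with 5% FBS and 2 mM L-glutamine, pre-incubated 24 h before dosing. Adherent cells fixed with cold TCA; endpoint is sulforhodamine B protein staining. Percent growth of treated cells is reported relative to untreated control.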

NCI-H226 = assay: Anticancer activity against human NCI-H226 cells assessed as cell growth promotion at 10^-5 M after 48 hrs by SRB assay relative to control
HT-29 = assay: Anticancer activity against human HT-29 cells assessed as cell growth promotion at 10^-5 M after 48 hrs by SRB assay relative to control
U-251 = assay: Anticancer activity against human U251 cells assessed as cell growth promotion at 10^-5 M after 48 hrs by SRB assay relative to control
ACHN = assay: Anticancer activity against human ACHN cells assessed as cell growth promotion at 10^-5 M after 48 hrs by SRB assay relative to control
HOP-62 = assay: Anticancer activity against human HOP62 cells assessed as cell growth promotion at 10^-5 M after 48 hrs by SRB assay relative to control
DU-145 = assay: Anticancer activity against human DU145 cells assessed as cell growth promotion at 10^-5 M after 48 hrs by SRB assay relative to control
SW-620 = assay: Anticancer activity against human SW620 cells assessed as cell growth promotion at 10^-5 M after 48 hrs by SRB assay relative to control
MDA-MB-468 = assay: Anticancer activity against human MDA-MB-468 cells assessed as cell growth promotion at 10^-5 M after 48 hrs by SRB assay relative to control
SR = assay: Anticancer activity against human SR cells assessed as cell growth promotion at 10^-5 M after 48 hrs by SRB assay relative to control
KM12 = assay: Anticancer activity against human KM12 cells assessed as cell growth promotion at 10^-5 M after 48 hrs by SRB assay relative to control
[1] = Anticancer activity against human […] cells assessed as cell growth promotion at 10^-5 M after 48 hrs by SRB assay relative to control
HCT-15 = assay: Anticancer activity against human HCT15 cells assessed as cell growth promotion at 10^-5 M after 48 hrs by SRB assay relative to control
SK-MEL-5 = assay: Anticancer activity against human SK-MEL-5 cells assessed as cell growth promotion at 10^-5 M after 48 hrs by SRB assay relative to control
MCF7 = assay: Anticancer activity against human MCF7 cells assessed as cell growth promotion at 10^-5 M after 48 hrs by SRB assay relative to control
IGROV-1 = assay: Anticancer activity against human IGROV1 cells assessed as cell growth promotion at 10^-5 M after 48 hrs by SRB assay relative to control
[2] = Anticancer activity against human Hs 578T cells assessed as cell growth promotion at 10^-5 M after 48 hrs by SRB assay relative to control
SF-268 = assay: Anticancer activity against human SF268 cells assessed as cell growth promotion at 10^-5 M after 48 hrs by SRB assay relative to control
NCI/ADR-RES = assay: Anticancer activity against human NCI/ADR-RES cells assessed as cell growth promotion at 10^-5 M after 48 hrs by SRB assay relative to control
COLO 205 = assay: Anticancer activity against human COLO205 cells assessed as cell growth promotion at 10^-5 M after 48 hrs by SRB assay relative to control
OVCAR-8 = assay: Anticancer activity against human OVCAR8 cells assessed as cell growth promotion at 10^-5 M after 48 hrs by SRB assay relative to control
SF-295 = assay: Anticancer activity against human SF295 cells assessed as cell growth promotion at 10^-5 M after 48 hrs by SRB assay relative to control
SK-OV-3 = assay: Anticancer activity against human SKOV3 cells assessed as cell growth promotion at 10^-5 M after 48 hrs by SRB assay relative to control
SNB-19 = assay: Anticancer activity against human SNB19 cells assessed as cell growth promotion at 10^-5 M after 48 hrs by SRB assay relative to control
SF-539 = assay: Anticancer activity against human SF539 cells assessed as cell growth promotion at 10^-5 M after 48 hrs by SRB assay relative to control
HCC 2998 = assay: Anticancer activity against human HCC2998 cells assessed as cell growth promotion at 10^-5 M after 48 hrs by SRB assay relative to control

Structure (SMILES) | Activity (M14) | Activity (MOLT-4) | Activity (SN12C) | Activity (HCT-116) | Activity (MDA-MB-435) | Activity (SK-MEL-28) | Activity (RXF 393) | Activity (T47D) | Activity (UO-31) | Activity (UACC-257) | Activity (K562) | Activity (NCI-H23) | Activity (HL-60(TB)) | Activity (NCI-H226) | Activity (HT-29) | Activity (U-251) | Activity (ACHN) | Activity (HOP-62) | Activity (DU-145) | Activity (SW-620) | further results
COc1ccc(OC)c(/C=C/c2nc3ccccc3nc2SCc2nc3ccccc3[nH]2)c1 | 99.58% | 69.92% | 88.34% | 73.92% | 105% | 118% | 87% | 63.43% | 60.33% | 111% | 90.78% | 92.16% | 91.21% | 87.18% | 80.4% | 104% | 94.36% | 87.33% | 98.54% | 96.03% | Activity (MDA-MB-468): 98.24%; Activity (SR): 81.4%; Activity (KM12): 97.42%; Activity [1]: 77.53%; Activity (HCT-15): 103%; Activity (SK-MEL-5): 75.46%; Activity (MCF7): 82.73%; Activity (IGROV-1): 79.39%; Activity [2]: 87.08%; Activity (SF-268): 99.47%; Activity (NCI/ADR-RES): 95.82%; Activity (COLO 205): 104%; Activity (OVCAR-8): 92.09%; Activity (SF-295): 110%; Activity (SK-OV-3): 85.7%; Activity (SNB-19): 98.9%; Activity (SF-539): 94.92%
O=c1c2ccccc2nc(-c2ccco2)n1O | 89.53% | 101.31% | 98.6% | 105.94% | 124.51% | 109.58% | 117.15% | 106.81% | 68.92% | 112.27% | 105.54% | 105.41% | 95.84% | 97.88% | 103.19% | 110.85% | 98.81% | 112.74% | 122.21% | 107.69% | Activity (MDA-MB-468): 115.34%; Activity (HCC 2998): 119.5%; Activity (SR): 94.7%; Activity (KM12): 110.22%; Activity (HCT-15): 108.36%; Activity (SK-MEL-5): 111.56%; Activity (MCF7): 103.51%; Activity (IGROV-1): 103.91%; Activity (SF-268): 106.3%; Activity (NCI/ADR-RES): 112.3%; Activity (COLO 205): 107.29%; Activity (OVCAR-8): 110.28%; Activity (SF-295): 117.66%; Activity (SK-OV-3): 106.84%; Activity (SNB-19): 101.58%; Activity (SF-539): 95.42%
